Experimental data pooled from the literature.
Protocols differ between the studies behind these lines.
CSF1R autoinhibited: Macrophage colony-stimulating factor 1 receptor, autoinhibited (CSF1R, Homo sapiens, UniProt P07333)
CSF1R: Macrophage colony-stimulating factor 1 receptor (CSF1R, Homo sapiens, UniProt P07333)

Compound | target | test | conditions | remaining binding [%]
C=CC(=O)N1CCC(C(=O)NCC(=O)N2CCN(c3nc(-c4cnc(N)nc4C(F)F)nc(N4CCOCC4)n3)CC2)CC1 | CSF1R autoinhibited | binding, competition with immobilised ligand | 1 µM | 20
CCN1CCN(Cc2ccc(C(=O)Nc3ccc(C)c(Oc4ccc5c(c4)CC(=O)N5)c3)cc2C(F)(F)F)CC1 | CSF1R | binding, competition with immobilised ligand | 1 µM | 2
CCS(=O)(=O)c1cc2cc(C[C@@](O)(CC(C)(C)c3ccc(F)cc3C(N)=O)C(F)(F)F)[nH]c2cn1 | CSF1R | cell-free assay, competition with immobilised ligand | 1 µM | 100
CN(CCCC(F)(F)F)c1nccc(-c2cnn3ncccc23)n1 | CSF1R | binding | 1 µM | 93
O=C(NCCCN1CCOCC1)c1ccc(Nc2ncc(Cl)c(-c3ccc(Cl)s3)n2)cc1 | CSF1R autoinhibited | binding, competition with immobilised ligand | 1 µM | 42
Cc1cnn2ncc(-c3ccnc(N(C)C)n3)c2c1 | CSF1R | binding | 1 µM | 100
CC(=O)Nc1c(C(C)=O)c(=O)n(C)c2nc(-c3ccc(Cl)cc3Cl)c(-c3ccc(Cl)cc3)cc12 | CSF1R | cell-free assay, competition with immobilised ligand | 1 µM | 100
c1cncc(-c2cccc(Nc3nccc(NC4CCCCC4)n3)c2)c1 | CSF1R autoinhibited | binding, competition with immobilised ligand | 10 µM | 0
CC(=O)C1=C(C)N(c2cccc(C(F)(F)F)c2)C(=O)N[C@@H]1c1ccc(C#N)nc1 | CSF1R autoinhibited | cell-free assay, competition with immobilised ligand | 1 µM | 100
Nc1ncc2c(n1)-c1c([nH]c3ccc(C#CC4CC4)cc13)CCCC2 | CSF1R autoinhibited | binding, competition with immobilised ligand | 1 µM | 85
F[C@@H]1CCN(c2nccc(-c3cnn4ncccc34)n2)C1 | CSF1R autoinhibited | binding | 1 µM | 81
O=C(c1ccc(Nc2nccc(-c3cc4ccccc4s3)n2)cc1)N1CCC(N2CCCC2)CC1 | CSF1R autoinhibited | binding, competition with immobilised ligand | 1 µM | 77
N[C@H]1CCN(c2nccc(-c3cnn4ncccc34)n2)C1 | CSF1R autoinhibited | binding | 1 µM | 100
COc1cnc(Nc2cccc(S(N)(=O)=O)c2)nc1N1CCN(c2ccccc2)CC1 | CSF1R autoinhibited | binding, competition with immobilised ligand | 1 µM | 99
CO[C@@H](C)c1c(Nc2ccc([C@@H](N(C)C(=O)C3CCS(=O)(=O)CC3)C(F)(F)F)cc2)cnc2cc(Cl)nn12 | CSF1R | cell-free assay, competition with immobilised ligand | 1 µM | 72
O=C(NCC1CCOCC1)c1n[nH]cc1NC(=O)c1c(F)cccc1F | CSF1R autoinhibited | binding, competition with immobilised ligand | 1 µM | 62
CNC(=O)[C@@H]1CC[C@@H](n2c(-c3ccc4cnccc4c3)nc3ccc(C(=O)NCc4cccc(C(N)=O)c4)cc32)C1 | CSF1R | binding, competition with immobilised ligand | 1 µM | 100
C[C@H]1CCN(c2nccc(-c3cnn4ncccc34)n2)C1 | CSF1R | binding | 1 µM | 100

Compound | target | test | conditions | remaining binding [%]
O=C(Nc1c[nH]nc1C(=O)NC1CCNCC1)c1cc(F)cc(F)c1 | CSF1R autoinhibited | binding, competition with immobilised ligand | 1 µM | 90
COc1ccc2c(O[C@@H]3C[C@H]4C(=O)N[C@]5(C(=O)O)CC5/C=C\CCCCC[C@H](NC(=O)OC5CCCC5)C(=O)N4C3)cc(-c3csc(NC(=O)C(C)C)n3)nc2c1C (stereo partly drawn) | CSF1R | cell-free assay, competition with immobilised ligand | 1 µM | 71
FC(F)(F)Oc1cccc(-c2cnc3ccc(-c4ccncc4)nn23)c1 | CSF1R | cell-free assay, competition with immobilised ligand | 5 µM | 59
O=C(NCCCN1CCOCC1)c1ccc(Nc2nccc(-c3cc4ccccc4s3)n2)cc1 | CSF1R | binding, competition with immobilised ligand | 1 µM | 50
COc1ncc2cc3ccccc3nc2c1C#N | CSF1R | cell-free assay, competition with immobilised ligand | 5 µM | 96
COc1cnc(Nc2cccc(S(N)(=O)=O)c2)nc1N1CCN(c2ccccc2)C(=O)C1 | CSF1R | binding, competition with immobilised ligand | 1 µM | 100
CC1CCCN1c1nccc(-c2cnn3ncccc23)n1 (stereo not drawn) | CSF1R autoinhibited | binding | 1 µM | 99
O=C(c1ccc(Nc2ncc(Cl)c(-c3cc4ccccc4s3)n2)cc1)N1CCC(N2CCCC2)CC1 | CSF1R autoinhibited | binding, competition with immobilised ligand | 1 µM | 56
CS(=O)(=O)N1CCCC(NC(=O)[C@H](CCC2CCCCC2)NC(=O)c2ccc(CNc3ncnc4c3nnn4-c3ccccc3)cc2)C1 (stereo partly drawn) | CSF1R autoinhibited | cell-free assay, competition with immobilised ligand | 0.1 µM | 100
Cc1cnc(Nc2ccc(C(=O)N3CCC(N4CCCC4)CC3)cc2)nc1-c1cc2ccccc2s1 | CSF1R | binding, competition with immobilised ligand | 1 µM | 12
Cc1nc(NC(=O)N2CCC[C@H]2C(N)=O)sc1-c1ccnc(C(C)(C)C(F)(F)F)c1 | CSF1R autoinhibited | binding, competition with immobilised ligand | 10 µM | 98
CN([C@@H]1CCc2c(CC(=O)O)c3cc(S(C)(=O)=O)ccc3n2C1)S(=O)(=O)c1ccc(F)cc1 | CSF1R autoinhibited | cell-free assay, competition with immobilised ligand | 1 µM | 93
CN(C)c1ncc(F)c(-c2cnn3ncccc23)n1 | CSF1R | binding | 1 µM | 91
O=C(c1ccc(Nc2ncc(Cl)c(-c3ccc(Cl)s3)n2)cc1)N1CCC(N2CCCC2)CC1 | CSF1R autoinhibited | binding, competition with immobilised ligand | 1 µM | 17
CCC(=O)N[C@H]1CC[C@@H](C(=O)N(C)c2ccc(-c3nc4ccccc4o3)cc2)C1 | CSF1R autoinhibited | cell-free assay, competition with immobilised ligand | 1 µM | 56
C[C@@H](c1ccc(-n2cnc3c(N)ncnc32)cc1)N1CCc2nn(C)c(Cc3ccccc3)c2C1=O | CSF1R autoinhibited | binding, competition with immobilised ligand | 0.1 µM | 81
C[C@@H]1CN(c2ccc3ncc(-c4ccc5[nH]nc(C6CC6)c5c4)n3n2)C[C@H](C)O1 | CSF1R | binding, competition with immobilised ligand | 0.5 µM | 100
COc1ccnn2ncc(-c3ccnc(N(C)C)n3)c12 | CSF1R | binding | 1 µM | 100
